Measurements from ChEMBL document CHEMBL3352720, “Novel alkylphospholipid-DTC hybrids as promising agents against endocrine related cancers acting via modulation of Akt-pathway” (Eur J Med Chem, 2014).
Calls of active or inactive are those of the source. The calls are words filed in the database; no cut-off is given here.

Tests used:
MCF7 [1] = assay: Down-regulation of cyclin A1 mRNA expression in human MCF7 cells at 2 to 10 uM incubated for 24 hrs by quantitative real time PCR method; type: functional, cell-based
Method in brief: (§1)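 MCF-7 cells in DMEM/10% FBS were treated for 24 h at the indicated concentrations, then harvested, and mRNA levels were determined by qPCR.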

MCF7 [2] = assay: Down-regulation of cyclin A2 mRNA expression in human MCF7 cells at 2 to 10 uM incubated for 24 hrs by quantitative real time PCR method; type: functional, cell-based; method in brief: as §1
MCF7 [3] = assay: Down-regulation of Bcl-2 mRNA expression in human MCF7 cells at 2 to 10 uM incubated for 24 hrs by quantitative real time PCR method; type: functional, cell-based; method in brief: as §1
MCF7 [4] = assay: Induction of mitochondrial membrane potential loss in human MCF7 cells assessed as increase in JC1 dye monomer green fluorescence at 7 uM incubated for 24 hrs by JC1 dye based flow cytometry (reference value: 1.78%); type: functional
MDA-MB-231 [5] = assay: Inhibition of AKT Ser473 phosphorylation in human MDA-MB-231 cells at 2 uM incubated for 24 hrs by Western blotting method; type: cell-based
Method in brief: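 After 24 h treatment, cells were washed in ice-cold PBS and lysed in RIPA buffer. Protein was measured by Bradford, equal amounts run on SDS-PAGE and transferred to PVDF. Blots were probed for p-Akt (Ser473) and total Akt, then 1 h with 1:5000 HRP anti-mouse IgG, with chemiluminescent detection. Densitometry was quantified against untreated control.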

MCF7 [6] = assay: Potency index, ratio of IC50 for miltefosine to IC50 for test compound against human MCF7 cells by MTT assay; type: functional
MDA-MB-231 [7] = assay: Antiproliferative activity against human MDA-MB-231 cells assessed as inhibition of cell proliferation incubated for 18 hrs followed by MTT addition for 4 hrs by MTT assay; type: functional, cell-based
Method in brief: (§2)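 MTT assay. Cells were grown in DMEM with 10% FBS at 37 °C, 5% CO2, 90% relative humidity. 1 × 10⁴ cells per well were seeded and held 24 h, then exposed to compounds diluted in culture medium for 18 h. MTT (5 mg/mL stock) was added for a further 4 h.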

MCF7 [8] = assay: Antiproliferative activity against human MCF7 cells assessed as inhibition of cell proliferation incubated for 18 hrs followed by MTT addition for 4 hrs by MTT assay; type: functional, cell-based; method in brief: as §2
HEK293 = assay: Antiproliferative activity against HEK293 cells assessed as inhibition of cell proliferation incubated for 18 hrs followed by MTT addition for 4 hrs by MTT assay; type: cell-based; details: Homo sapiens; method in brief: as §2
[9] = Antiproliferative activity against human DU145 cells assessed as inhibition of cell proliferation incubated for 18 hrs followed by MTT addition for 4 hrs by MTT assay; type: functional, cell-based; details: DU-145; method in brief: as §2
MCF7 [10] = assay: Induction of cell cycle arrest in human MCF7 cells assessed as accumulation at G0/G1 phase at 7 uM incubated for 24 hrs by propidium iodide staining based FACS assay (reference value: 53.32%); type: functional
MCF7 [11] = assay: Induction of cell cycle arrest in human MCF7 cells assessed as accumulation at S phase at 7 uM incubated for 24 hrs by propidium iodide staining based FACS assay (reference value: 45.21%); type: functional
MCF7 [12] = assay: Induction of cell cycle arrest in human MCF7 cells assessed as accumulation at G2/M phase at 7 uM incubated for 24 hrs by propidium iodide staining based FACS assay (reference value: 1.47%); type: functional
MCF7 [13] = assay: Induction of cell cycle arrest in human MCF7 cells assessed as accumulation at sub-diploid phase at 7 uM incubated for 24 hrs by propidium iodide staining based FACS assay (reference value: 7.26%); type: functional
MCF7 [14] = assay: Induction of apoptosis in human MCF7 cells assessed as viable cells level at 7 uM incubated for 24 hrs by annexin-V and propidium iodide staining based flow cytometry (reference value: 89.58%); type: functional
MCF7 [15] = assay: Induction of apoptosis in human MCF7 cells assessed as early apoptotic cells level at 7 uM incubated for 24 hrs by annexin-V and propidium iodide staining based flow cytometry (reference value: 6.42%); type: functional
MCF7 [16] = assay: Induction of apoptosis in human MCF7 cells assessed as late apoptotic cells level at 7 uM incubated for 24 hrs by annexin-V and propidium iodide staining based flow cytometry (reference value: 1.85%); type: functional
MCF7 [17] = assay: Induction of apoptosis in human MCF7 cells assessed as necrotic cells level at 7 uM incubated for 24 hrs by annexin-V and propidium iodide staining based flow cytometry (reference value: 2.15%); type: functional

CCCCCCCCCCOP(=O)(O)OCCSC(=S)N1CCCCC1
Activity (MCF7 [1]): Active | Activity (MCF7 [2]): Active | Activity (MCF7 [3]): Active | Activity (MCF7 [4]): 44.62% | inhibition (MDA-MB-231 [5]): Active | Ratio IC50 (MCF7 [6]): 5 | IC50 (MDA-MB-231 [7]): 24.6 µM | IC50 (MCF7 [8]): 7.24 µM | IC50 (HEK293): 70.7 µM | IC50 [9]: 29.3 µM | Activity (MCF7 [10]): 60.99% | Activity (MCF7 [11]): 39.01% | Activity (MCF7 [12]): 0% | Activity (MCF7 [13]): 23.81% | Activity (MCF7 [14]): 43.43% | Activity (MCF7 [15]): 41.66% | Activity (MCF7 [16]): 12.76% | Activity (MCF7 [17]): 2.15%
